Test results reported in ChEMBL document CHEMBL1146552, “Cytotoxic diterpenes from Scoparia dulcis” (2003).
Counter-ions that a name gives are not always drawn. The source made the active and inactive calls. No cut-off for these calls is given here.

Columns and labels:
[1] = (§1) Cytotoxicity against human KATO III cells by MTT assay; format: functional, KATO III cell; conditions: read-out: ED50 (the source's name)
Outline: (§2)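 Human stomach cancer cells grown in RPMI-1640 complete medium; test materials prepared and cells cultured in medium with 0.25% DMSO. Serial dilutions at 250, 125, 62.5, 31.25 and 15.63 μg/mL, three replicates per concentration. Percent mortality by MTT, with cells in medium or medium-DMSO taken as 100% survival; ED50 (μM) derived, mean ± standard error. Vinblastine sulfate and mitomycin C as positive controls.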

[2] = (§3) Cytotoxicity against human SCL9 cells by MTT assay; format: functional; conditions: read-out: ED50 (the source's name); outline: as §2
[3] = Cytotoxicity against human SCL6 cells by MTT assay; format: functional; conditions: read-out: ED50 (the source's name); outline: as §2
[4] = (§4) Cytotoxicity against human SCL37'6 cells by MTT assay; format: functional; conditions: read-out: ED50 (the source's name); outline: as §2
[5] = (§5) Cytotoxicity against human SCL cells by MTT assay; format: functional; conditions: read-out: ED50 (the source's name); outline: as §2
NUGC-4 = assay: Cytotoxicity against human NUGC4 cells by MTT assay; format: functional; conditions: for EC50: read-out: ED50 (the source's name); outline: as §2
KATO III cell = assay: as §1; format: functional; outline: as §2
SCL9 = assay: as §3; format: functional; outline: as §2
SCL37'6 = assay: as §4; format: functional; outline: as §2
SCL = assay: as §5; format: functional; outline: as §2
SCL-6 (Homo sapiens) = assay: Cytotoxicity against human SCL6 cells by MTT assay

Row | Compound | EC50 [1] [µM] | EC50 [2] [µM] | EC50 [3] [µM] | EC50 [4] [µM] | EC50 [5] [µM] | EC50 (NUGC-4) [µM] | Activity (KATO III cell) | Activity (SCL9) | Activity (SCL37'6) | Activity (SCL) | Activity (NUGC-4) | Activity (SCL-6 (Homo sapiens))
1 | CC1(C)[C@@H](O)CC[C@@]2(C)[C@H]1[C@H](OC(=O)c1ccccc1)C[C@H]1CC(=O)[C@]3(C)CC[C@]12C3 | 71.7 | 57.9 | 62.9 | 45.8 | 19.5 | 123 | – | – | – | – | – | –
2 | CC1(C)CC[C@]2(C)CC[C@]3(C)[C@H]4CC=C5[C@@H](CC[C@H](O)C5(C)C)[C@]4(C)CC[C@@]3(C)[C@@H]2C1 | – | – | – | – | – | – | inactive | inactive | inactive | inactive | inactive | inactive
3 | COc1ccc2[nH]c(=O)oc2c1 | – | – | – | – | – | – | inactive | inactive | inactive | inactive | inactive | inactive
4 | C[C@@]12CC[C@]3(C1)[C@H](CC2=O)C[C@@H](OC(=O)c1ccccc1)[C@@H]1[C@]3(C)CCC[C@]1(C)C(=O)O [4-EPI-SCOPADULCIC ACID B] | 124 | 48.3 | 137 | 59.3 | 37 | 110 | – | – | – | – | – | –
5 | C[C@@]12CC[C@]3(C1)[C@@H](C[C@@H](OC(=O)c1ccccc1)[C@H]1[C@](C)(CO)CCC[C@@]13C)C[C@@H]2O [DULCIDIOL] | 29 | 41.6 | 46 | 42.6 | 45.3 | 105 | – | – | – | – | – | –
6 | CO[C@@]12[C@H](COC(N)=O)C3=C(C(=O)C(C)=C(N)C3=O)N1C[C@@H]1N[C@@H]12 [MITOMYCIN] | 49 | 17.4 | 20.7 | 19 | 20.2 | 19.1 | – | – | – | – | – | –
7 | C=C1C[C@@H](OC(=O)c2ccccc2)C2[C@](C)(CO)CCC[C@]2(C)[C@@H]1CC/C(C)=C/CO (some centres undefined) [SCOPADIOL] | 9.7 | 12.2 | 12.2 | 8.9 | 22.8 | 16.6 | – | – | – | – | – | –
8 | C[C@@]12CC[C@]3(C1)[C@H](CC2=O)C[C@@H](OC(=O)c1ccccc1)[C@H]1[C@](C)(CO)CCC[C@@]13C [SCOPADULCIOL] | 35.5 | 37.7 | 32.8 | 24.4 | 22 | 33.3 | – | – | – | – | – | –
9 | CC[C@]1(O)C[C@@H]2CN(CCc3c([nH]c4ccccc34)[C@@](C(=O)OC)(c3cc4c(cc3OC)N(C)[C@H]3[C@@](O)(C(=O)OC)[C@H](OC(C)=O)[C@]5(CC)C=CCN6CC[C@]43[C@@H]65)C2)C1 [VINBLASTINE SULFATE] | 6.1 | 5.3 | 6.1 | 5.3 | 5.9 | 5.3 | – | – | – | – | – | –
